The text below walks through data of ChEMBL document CHEMBL1144404, “Aminoimidazolylmethyluracil analogues as potent inhibitors of thymidine phosphorylase and their bioreductive nitroimidazolyl prodrugs” (J Med Chem, 2005).

Substrate in data set [1]: O=c1[nH]c(=O)n([C@H]2C[C@H](O)[C@@H](CO)O2)cc1[N+](=O)[O-]
Nature of the data set: Michaelis-Menten constant against Escherichia coli thymidine phosphorylase. Summed up: (§1)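 Continuous UV assay at 355 nm and 25 °C in 0.2 mL of 0.1 M potassium phosphate pH 7.4, using recombinant E. coli TP (ca. 0.00883 units per assay) added to start the reaction. Substrate is thymidine or 5-nitro-2'-deoxyuridine; phosphorolysis to 5-nitrouracil followed (εM 13300 M-1 cm-1 for substrate).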

Substrate in data set [2]: Cc1cn([C@H]2C[C@H](O)[C@@H](CO)O2)c(=O)[nH]c1=O
Nature of the data set: (§2) Vmax against Escherichia coli thymidine phosphorylase. Summed up: as §1

Substrate in data set [3]: O=c1[nH]c(=O)n([C@H]2C[C@H](O)[C@@H](CO)O2)cc1[N+](=O)[O-]
The description is as §2. Summed up:
as §1

Substrate in data set [4]: O=c1[nH]c(=O)n([C@H]2C[C@H](O)[C@@H](CO)O2)cc1[N+](=O)[O-]
Nature of the data set: Michaelis-Menten constant against human thymidine phosphorylase. In short, it runs like this: (§3)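 Recombinant human TP expressed in V79 Chinese hamster cells, 0.065 absorbance unit per assay. Continuous spectrophotometric assay at 355 nm, 25 °C, 0.1 M phosphate buffer pH 7.4, 0.2 mL total volume, with 5-nitro-2'-deoxyuridine as substrate; kinetic constants from initial rates.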

Substrate in data set [5]: O=c1[nH]c(=O)n([C@H]2C[C@H](O)[C@@H](CO)O2)cc1[N+](=O)[O-]
Nature of the data set: Vmax against human thymidine phosphorylase. Summed up: as §3

B1: Thymidine phosphorylase (Escherichia coli K-12), P07650 (protein)
chain: MFLAQEIIRKKRDGHALSDEEIRFFINGIRDNTISEGQIAALAMTIFFHDMTMPERVSLTMAMRDSGTVLDWKSLHLNGPIVDKHSTGGVGDVTSLMLGPMVAACGGYIPMISGRGLGHTGGTLDKLESIPGFDIFPDDNRFREIIKDVGVAIIGQTSSLAPADKRFYATRDITATVDSIPLITASILAKKLAEGLDALVMDVKVGSGAFMPTYELSEALAEAIVGVANGAGVRTTALLTDMNQVLASSAGNAVEVREAVQFLTGEYRNPRLFDVTMALCVEMLISGKLAKDDAEARAKLQAVLDNGKAAEVFGRMVAAQKGPTDFVENYAKYLPTAMLTKAVYADTEGFVSEMDTRALGMAVVAMGGGRRQASDTIDYSVGFTDMARLGDQVDGQRPLAVIHAKDENNWQEAAKAVKAAIKLADKAPESTPTVYRRISE
Broadly, the Km is the concentration of substrate that gives half-maximal velocity. One may read the Vmax as the rate approached at saturating substrate. Turning to B1, in data set [1], the Km was found to be 230 µM. Further, the Vmax amounted to 1.15 mM/min in data set [2] and 0.013 mM/min in data set [3].

B2: Thymidine phosphorylase (Homo sapiens), P19971 (protein)
chain: MAALMTPGTGAPPAPGDFSGEGSQGLPDPSPEPKQLPELIRMKRDGGRLSEADIRGFVAAVVNGSAQGAQIGAMLMAIRLRGMDLEETSVLTQALAQSGQQLEWPEAWRQQLVDKHSTGGVGDKVSLVLAPALAACGCKVPMISGRGLGHTGGTLDKLESIPGFNVIQSPEQMQVLLDQAGCCIVGQSEQLVPADGILYAARDVTATVDSLPLITASILSKKLVEGLSALVVDVKFGGAAVFPNQEQARELAKTLVGVGASLGLRVAAALTAMDKPLGRCVGHALEVEEALLCMDGAGPPDLRDLVTTLGGALLWLSGHAGTQAQGAARVAAALDDGSALGRFERMLAAQGVDPGLARALCSGSPAERRQLLPRAREQEELLAPADGTVELVRALPLALVLHELGAGRSRAGEPLRLGVGAELLVDVGQRLRRGTPWLRVHRDGPALSGPQSRALQEALVLSDRAPFAAPSPFAELVLPPQQ
For B2, the Km in data set [4] worked out at 160 µM. The Vmax in data set [5] stood at 0.0086 mM/min.
